pIC50: −log10 of the molar value. Values after ≈ are worked out from the molar mass of the structure shown.
Tests used:
[1] = molecular target: T1, Beta-ketoacyl-[acyl-carrier-protein] synthase III (Enterococcus faecalis (strain ATCC 700802 / V583), UniProt Q820T1); assay: Inhibitory concentration against Enterococcus faecalis beta-Ketoacyl-acyl carrier protein synthase III
T1 sequence (Q820T1 whole entry): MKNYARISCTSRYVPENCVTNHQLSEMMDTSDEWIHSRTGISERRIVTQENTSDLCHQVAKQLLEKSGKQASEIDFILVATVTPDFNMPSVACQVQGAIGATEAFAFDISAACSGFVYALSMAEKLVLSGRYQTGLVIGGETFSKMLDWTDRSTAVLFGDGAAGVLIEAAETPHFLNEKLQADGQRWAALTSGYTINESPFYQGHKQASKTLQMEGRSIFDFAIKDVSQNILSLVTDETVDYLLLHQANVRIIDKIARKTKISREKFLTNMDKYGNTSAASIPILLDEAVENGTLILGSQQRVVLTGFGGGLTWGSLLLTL
How it was run: (§1)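 Coupled FabD/FabH radiometric assay with His-tagged or tagless FabH expressed in E. coli BL21(DE3). The mix held 100 mM sodium phosphate pH 7.0, 2 mM DTT, 1 mM MgCl₂, 12.5 µM E. coli holo-ACP, 10 nM FabD and 3-5 nM FabH. Malonyl-CoA was added for 1 min, then acetyl-CoA plus [³H]acetyl-CoA, NADH and NADPH for 19 min. TCA-precipitated protein was counted by liquid scintillation; DMSO ≤2% final.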

[2] = tested on: Escherichia coli; assay: Minimum inhibitory concentration against Escherichia coli TolC- mutant in presence of membrane permeablizing agent polymyxin B; format: functional
[3] = Minimum inhibitory concentration against Enterococcus faecalis VRE 583; format: functional, Enterococcus faecalis V583
[4] = tested on: Staphylococcus aureus; assay: Minimum inhibitory concentration against Staphylococcus aureus MRSA 703; format: functional
[5] = tested on: Streptococcus pneumoniae; assay: Minimum inhibitory concentration against Streptococcus pneumonia ATCC 6301; format: functional
[6] = tested on: Neisseria meningitidis; assay: Minimum inhibitory concentration against Neisseria meningitides MC58 in presence of membrane permeablizing agent polymyxin B; format: functional
[7] = tested on: Streptococcus pyogenes; assay: Minimum inhibitory concentration against Streptococcus pyogenes NZ131; format: functional
[8] = molecular target: T2, Beta-ketoacyl-[acyl-carrier-protein] synthase III (Staphylococcus aureus subsp. aureus Mu50, UniProt P68795); assay: Inhibitory concentration against Staphylococcus aureus beta-Ketoacyl-acyl carrier protein synthase III
T2 sequence (P68795 whole entry): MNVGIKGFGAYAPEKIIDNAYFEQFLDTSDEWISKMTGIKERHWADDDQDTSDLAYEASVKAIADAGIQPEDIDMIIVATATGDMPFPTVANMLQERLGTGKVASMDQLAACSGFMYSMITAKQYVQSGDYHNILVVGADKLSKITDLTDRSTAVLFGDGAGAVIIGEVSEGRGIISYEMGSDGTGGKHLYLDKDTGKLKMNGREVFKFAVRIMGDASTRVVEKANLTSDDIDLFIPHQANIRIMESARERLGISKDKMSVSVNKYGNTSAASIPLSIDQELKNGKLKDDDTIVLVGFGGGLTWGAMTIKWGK
How it was run: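 Coupled FabD/FabH radiometric assay, 100 µL final, pH 7.0: 100 mM sodium phosphate, 2 mM DTT, 1 mM MgCl2, 12.5 µM E. coli holo-ACP, 10 nM FabD, 20 nM S. aureus FabH (His-tagged or tagless, expressed in E. coli BL21(DE3)). FabD started with malonyl-CoA for 1 min. Acetyl-CoA plus [3H]acetyl-CoA, NADH and NADPH then added; FabH reaction 19 min. Stopped with TCA; pellet counted by liquid scintillation. DMSO ≤2% final.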

[9] = molecular target: T3, Beta-ketoacyl-[acyl-carrier-protein] synthase III (Streptococcus pyogenes serotype M3 (strain ATCC BAA-595 / MGAS315), UniProt P0DB00); assay: Inhibitory concentration against Streptococcus pyogenes beta-Ketoacyl-acyl carrier protein synthase III
T3 sequence (P0DB00 whole entry): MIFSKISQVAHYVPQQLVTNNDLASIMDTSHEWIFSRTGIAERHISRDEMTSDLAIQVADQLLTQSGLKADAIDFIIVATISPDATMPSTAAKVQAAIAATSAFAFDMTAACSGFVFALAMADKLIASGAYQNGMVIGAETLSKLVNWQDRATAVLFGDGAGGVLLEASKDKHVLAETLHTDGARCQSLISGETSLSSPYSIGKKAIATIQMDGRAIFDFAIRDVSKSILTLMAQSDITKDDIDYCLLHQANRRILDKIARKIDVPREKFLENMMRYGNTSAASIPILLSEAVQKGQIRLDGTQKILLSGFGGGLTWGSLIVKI
How it was run: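 S. pyogenes FabH (10 nM, His-tagged or tagless, expressed in E. coli BL21(DE3)) was run in a coupled assay with 10 nM FabD, 12.5 µM holo-ACP, 100 mM sodium phosphate pH 7.0, 2 mM DTT and 1 mM MgCl₂. Malonyl-CoA was added for 1 min, then [³H]acetyl-CoA/acetyl-CoA with NADH and NADPH for 19 min. The reaction was stopped with cold TCA and the pellet read by scintillation. Inhibitor DMSO ≤2%.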

[10] = molecular target: T4, Beta-ketoacyl-[acyl-carrier-protein] synthase III (Haemophilus influenzae (strain ATCC 51907 / DSM 11121 / KW20 / Rd), UniProt P43711); assay: Inhibitory concentration against Haemophilus influenzae beta-Ketoacyl-acyl carrier protein synthase III; how it was run: as §1
T4 sequence (P43711 whole entry): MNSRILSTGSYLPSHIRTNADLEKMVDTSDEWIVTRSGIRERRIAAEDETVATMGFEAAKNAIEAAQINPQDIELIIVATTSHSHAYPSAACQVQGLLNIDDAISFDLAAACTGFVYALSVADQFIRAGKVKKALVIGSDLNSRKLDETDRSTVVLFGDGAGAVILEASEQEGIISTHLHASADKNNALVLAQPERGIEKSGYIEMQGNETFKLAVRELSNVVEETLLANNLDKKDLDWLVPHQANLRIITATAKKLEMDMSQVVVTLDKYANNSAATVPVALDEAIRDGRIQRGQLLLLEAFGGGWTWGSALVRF

| pIC50 [1] | MIC [2] | MIC [3] | MIC [4] | MIC [5] | MIC [6] | MIC [7] | Compound | other results |
| --- | --- | --- | --- | --- | --- | --- | --- | --- |
| 4.94 |  |  |  |  |  |  | CCN(CC)S(=O)(=O)c1cc(C(=O)Nc2ccccc2C(=O)O)ccc1OC |  |
| 4.42 |  |  |  |  |  |  | CC1CN(c2ccc(C(=O)Nc3ccccc3C(=O)O)cc2Oc2ccccc2)CC(C)N1 (centres undefined) |  |
| 5.92 |  |  |  |  |  |  | O=C(Nc1ccccc1C(=O)O)c1ccc(N2CCSCC2)c(Oc2ccccc2)c1 |  |
| 6.80 | 0.7 µg/mL | 11.3 µg/mL (≈ 25.4 µM) | 5.6 µg/mL (≈ 12.6 µM) | 2.8 µg/mL (≈ 6.29 µM) | 0.36 µg/mL | 2.8 µg/mL (≈ 6.29 µM) | O=C(Nc1ccccc1C(=O)O)c1ccc(-c2ccc(F)cc2F)c(Oc2ccccc2)c1 |  |
| 5.68 |  |  |  |  |  |  | O=C(O)c1ccc(-c2ccc(C(=O)Nc3ccccc3C(=O)O)cc2Oc2ccccc2)cc1 |  |
| 5.42 |  |  |  |  |  |  | O=C(Nc1ccccc1C(=O)O)c1ccc(F)c(Oc2ccccc2)c1 |  |
| 5.30 |  |  |  |  |  |  | O=C(Nc1ccccc1C(=O)O)c1cccc(Oc2ccc(F)cc2)c1 |  |
| 5.36 |  |  |  |  |  |  | O=C(O)c1ccc(Oc2cccc(C(=O)Nc3ccccc3C(=O)O)c2)cc1 |  |
| < 3.00 |  |  |  |  |  |  | O=C(Nc1ncccc1C(=O)O)c1cccc(Oc2ccccc2)c1 |  |
| 6.39 |  |  |  |  |  |  | O=C(Nc1cccc(O)c1C(=O)O)c1cccc(Oc2ccccc2)c1 |  |
| 6.80 |  |  |  |  |  |  | Cc1ccc(-c2ccc(C(=O)Nc3ccccc3C(=O)O)cc2Oc2ccccc2)cc1 |  |
| 6.60 | 0.7 µg/mL | 5.6 µg/mL (≈ 12.2 µM) | 5.6 µg/mL (≈ 12.2 µM) | 2.8 µg/mL (≈ 6.11 µM) | 0.7 µg/mL | 1.4 µg/mL (≈ 3.06 µM) | Cc1cc(-c2ccc(C(=O)Nc3ccccc3C(=O)O)cc2Oc2ccccc2)ccc1Cl |  |
| 6.57 | 5.6 µg/mL | 11.3 µg/mL (≈ 25.4 µM) | 5.6 µg/mL (≈ 12.6 µM) | 2.8 µg/mL (≈ 6.3 µM) | 2.8 µg/mL | 2.8 µg/mL (≈ 6.3 µM) | CC1CC(C)CN(c2ccc(C(=O)Nc3ccccc3C(=O)O)cc2Oc2ccccc2)C1 (centres undefined) |  |
| 3.80 |  |  |  |  |  |  | CCN(CC)S(=O)(=O)c1cc(C(=O)Nc2ccccc2C(=O)O)cc(C)c1Br |  |
| 5.68 |  |  |  |  |  |  | CCN(CC)S(=O)(=O)c1cc(C(=O)Nc2ccccc2C(=O)O)ccc1OCC1CCCC1 |  |
| 6.62 | 0.7 µg/mL | 2.8 µg/mL (≈ 6.34 µM) | 5.6 µg/mL (≈ 12.7 µM) | 0.7 µg/mL (≈ 1.59 µM) | 0.7 µg/mL | 2.8 µg/mL (≈ 6.34 µM) | Cc1cc(-c2ccc(C(=O)Nc3ccccc3C(=O)O)cc2Oc2ccccc2)ccc1F |  |
| 6.48 |  |  |  |  |  |  | O=C(Nc1ccccc1C(=O)O)c1ccc(-c2ccc(F)c(F)c2)c(Oc2ccccc2)c1 |  |
| 5.22 |  |  |  |  |  |  | O=C(Nc1cccc(F)c1C(=O)O)c1cccc(Oc2ccccc2)c1 |  |
| 5.43 |  |  |  |  |  |  | O=C(O)c1cccc(Oc2cccc(C(=O)Nc3ccccc3C(=O)O)c2)c1 |  |
| 5.00 |  |  |  |  |  |  | O=C(Nc1ccccc1C(=O)O)c1cccc(Oc2ccncc2)c1 |  |

| Compound | pIC50 [1] | MIC [2] | MIC [3] | MIC [4] | MIC [5] | MIC [6] | MIC [7] | other results |
| --- | --- | --- | --- | --- | --- | --- | --- | --- |
| CS(=O)(=O)c1ccc(-c2ccc(C(=O)Nc3ccccc3C(=O)O)cc2Oc2ccccc2)cc1 | 7.55 | 5.6 µg/mL | > 45 µg/mL | 45 µg/mL (≈ 92.3 µM) | 45 µg/mL (≈ 92.3 µM) | 5.6 µg/mL | 22 µg/mL (≈ 45.1 µM) | pIC50 [8]: 4.62; pIC50 [9]: 8.52; pIC50 [10]: < 4.00 |
| O=C(Nc1cccc(O)c1C(=O)O)c1ccc(Br)c(Oc2ccccc2)c1 | 7.21 | 2.8 µg/mL | > 45 µg/mL | 45 µg/mL (≈ 105 µM) | 45 µg/mL (≈ 105 µM) | 2.8 µg/mL | 11.3 µg/mL (≈ 26.4 µM) | pIC50 [8]: 4.91; pIC50 [9]: 7.47; pIC50 [10]: 4.70 |
| O=C(Nc1cccc(O)c1C(=O)O)c1ccc(-c2ccccc2)c(Oc2ccccc2)c1 | 8.40 | 1.4 µg/mL | > 45 µg/mL | 22 µg/mL (≈ 51.7 µM) | 22 µg/mL (≈ 51.7 µM) | 1.4 µg/mL | 5.6 µg/mL (≈ 13.2 µM) | pIC50 [8]: 5.42; pIC50 [9]: 8.40; pIC50 [10]: 5.62 |

— ChEMBL document CHEMBL1140263, “Structure-based design, synthesis, and study of potent inhibitors of beta-ketoacyl-acyl carrier protein synthase III as potential antimicrobial agents” (J Med Chem, 2005)
